Results of several laboratories.
Protocols differ between the studies behind these lines.
Organism: Escherichia coli
Effect on: microbial growth

COc1ccc2ccc(O)c(/C=N/[C@H]3CCCC[C@H]3/N=C/c3ccc(-c4ccccc4)cc3O)c2c1  MIC (broth dilution; clinical isolate): > 40 µM
CO/N=C(\C(=O)N[C@@H]1C(=O)N2C(C(=O)[O-])=C(C[N+]3(C)CCCC3)CS[C@H]12)c1csc(N)n1  MIC: ≤ 0.12 µg/mL
CCN(CC)c1ccc(C=NNC(=O)c2ccc(Cl)cc2)c(O)c1  MIC (broth dilution; ATCC25922): > 256 µg/mL
C[C@@H](O)[C@H]1C(=O)N2C(C(=O)O)=C(SCCN=CN)C[C@H]12  MIC: ≤ 0.25 µg/mL
CCN1CCN(c2cc3c(cc2F)c(=O)c(C(=O)O)cn3C2CC2)CC1  MIC (broth dilution; ATCC25922): 0.0625 µg/mL
CO/N=C(\C(=O)N[C@@H]1C(=O)N2C(C(=O)O)=C(CSc3nc(=O)c(=O)[nH]n3C)CS[C@H]12)c1csc(N)n1  MIC (broth dilution; ATCC25922): 16 µg/mL
CC(C)c1ccc(/C=C2\N=C(SCC(=O)O)N(c3ccccc3)C2=O)cc1  MIC (broth dilution; ATCC25 ATCC25922): 15 µg/mL
COc1ccc(N2N=C(C(C)=O)SC2=C(C#N)C(=O)c2ccc(Nc3cnccn3)cc2)cc1  MIC (broth dilution; ATCC10536): 6.25 µg/mL
O=C(N[C@H](CO)[C@H](O)c1ccc([N+](=O)[O-])cc1)C(Cl)Cl  MIC (broth dilution): 16 µg/mL
O=C1/C(=C/c2ccc3ccccc3c2O)NC(=S)N1c1ccccc1  MIC (broth dilution; ATCC25 ATCC25922): 16 µg/mL
N#CC(C#N)=C1SC(C(=O)c2ccc(Nc3cnccn3)cc2)=NN1c1ccccc1  MIC (broth dilution; ATCC10536): 50 µg/mL
CN1CCN(CCNCc2cc3ccccc3nc2SCc2ccccc2)CC1  MIC (broth dilution): 64 µg/mL
COc1ccc(N2N=C(C(=O)c3ccc(Nc4cnccn4)cc3)SC2=C(C#N)C#N)cc1  MIC (broth dilution; ATCC10536): 6.25 µg/mL
COc1cc2cc(CNCCN3CCN(C)CC3)c(SCc3ccccc3)nc2c(OC)c1OC  MIC (broth dilution): > 128 µg/mL
N=c1sc(C(=O)c2ccc(Nc3cnccn3)cc2)nn1-c1ccc([N+](=O)[O-])cc1  MIC (broth dilution; ATCC10536): 6.25 µg/mL
Cc1ccc2[nH]nc(-c3nnc(Nc4ccc(C(F)(F)F)cc4)s3)c2c1  MIC (ATCC25922): 43.3 µg/mL
CC(=O)C1=NN(c2ccc([N+](=O)[O-])cc2)C(=C(C#N)C(=O)c2ccc(Nc3cnccn3)cc2)S1  MIC (broth dilution; ATCC10536): 6.25 µg/mL
CCN1CCC(CCNCc2cc3cc(Br)ccc3nc2SCc2ccccc2)CC1  MIC (broth dilution): 32 µg/mL
N[C@@H](Cc1c[nH]c2ccc(Cl)cc12)C(=O)O  MIC (MG1655; 18 h): > 200 µM
COc1ccc2ccc(O)c(/C=N/[C@H]3CCCC[C@H]3/N=C/c3c(O)cccc3F)c2c1  MIC (broth dilution; clinical isolate): > 40 µM
C[C@@H](O)[C@H]1C(=O)N2C(C(=O)O)=C(S[C@@H]3CN[C@H](C(=O)N(C)C)C3)[C@H](C)[C@H]12  MIC: ≤ 0.25 µg/mL
CN(C)[C@@H]1C(O)=C(C(N)=O)C(=O)[C@@]2(O)C(O)=C3C(=O)c4c(O)cccc4[C@@](C)(O)[C@H]3C[C@@H]12  MIC (broth dilution; ATCC25922; 16 h): 3.1 µM
CC1(C)S[C@@H]2[C@H](NC(=O)[C@H](N)c3ccccc3)C(=O)N2[C@H]1C(=O)O  MIC (broth dilution; ATCC25922; 12 h): 8 µg/mL
Cc1ccc2[nH]nc(-c3nnc(Nc4ccc(F)cc4Cl)s3)c2c1  MIC (ATCC25922): 72.8 µg/mL
CO[C@H]1/C=C/O[C@@]2(C)Oc3c(C)c(O)c4c(O)c(c(/C=N/N5CCN(C)CC5)c(O)c4c3C2=O)NC(=O)/C(C)=C\C=C\[C@H](C)[C@H](O)[C@@H](C)[C@@H](O)[C@@H](C)[C@H](OC(C)=O)[C@@H]1C  MIC (broth dilution): 8 µM
c1ccc(CSc2nc3ccc(-c4ccccc4)cc3cc2CNCCC2CCN(C3CCCC3)CC2)cc1  MIC (broth dilution): 16 µg/mL
Cc1cc(Nc2nnc(-c3n[nH]c4ccc(C)cc34)s2)cc([N+](=O)[O-])c1  MIC (ATCC25922): 166 µg/mL
Brc1ccc2nc(SCc3ccccc3)c(CNCCC3CCN(C4CCCC4)CC3)cc2c1  MIC (broth dilution): 32 µg/mL
Cc1ccc2[nH]nc(-c3nnc(Nc4cc(Cl)cc(Br)c4)s3)c2c1  MIC (ATCC25922): 228 µg/mL
C[C@H]1COc2c(N3CCN(C)CC3)c(F)cc3c(=O)c(C(=O)O)cn1c23  MIC (ATCC25922; drug-resistant strain): ≤ 0.03 µg/mL
CC(=O)OCc1nn(C)c2nc(N)[nH]c(=O)c2c1=O  MIC (broth dilution; BW25113; 18 h): 25 µg/mL
CC[C@H]1OC(=O)[C@H](C)[C@@H](O[C@H]2C[C@@](C)(OC)[C@@H](O)[C@H](C)O2)[C@H](C)[C@@H](O[C@@H]2O[C@H](C)C[C@H](N(C)C)[C@H]2O)[C@](C)(O)C[C@@H](C)CN(C)[C@H](C)[C@@H](O)[C@]1(C)O  MIC (ATCC25922): < 98 µg/mL
[H]/N=C(\N/C(=N/[H])NCCCCCCNC(=N)NC(=N)Nc1ccc(Cl)cc1)Nc1ccc(Cl)cc1  MIC: 0.5 µM
CN1CCN(CCNCc2cc3cc(Br)ccc3nc2SCc2ccccc2)CC1  MIC (broth dilution): 16 µg/mL
Cc1ccc2[nH]nc(-c3nnc(Nc4ccc([N+](=O)[O-])cc4)s3)c2c1  MIC (ATCC25922): 92.8 µg/mL
CN(Cc1cnc2nc(N)nc(N)c2n1)c1ccc(C(=O)N[C@@H](CCC(=O)O)C(=O)O)cc1  MIC (broth dilution; BW25113; 18 h): > 250 µg/mL
COc1ccc2ccc(O)c(/C=N/[C@H]3CCCC[C@H]3/N=C/c3ccc(OCCN4CCCCC4)cc3O)c2c1  MIC (broth dilution; clinical isolate): > 40 µM
CO/N=C(\C(=O)N[C@@H]1C(=O)N2C(C(=O)O)=CCS[C@H]12)c1csc(N)n1  MIC (broth dilution; ATCC25922): 0.125 µg/mL
CCCCCCCCN=c1ccn(CCCCCCCCCCn2ccc(=NCCCCCCCC)cc2)cc1  MIC: 0.5 µM
CC1(C)S[C@@H]2[C@H](NC(=O)[C@H](N)c3ccccc3)C(=O)N2[C@H]1C(=O)O  MIC (broth dilution; ATCC25922): 4 µg/mL
CCN(CC)c1ccc(C=NC(=O)c2ccc3ccccc3c2)c(O)c1  MIC (broth dilution; ATCC25922): > 256 µg/mL
Cc1ccc2[nH]nc(-c3nnc(Nc4ccc(Cl)cc4)s3)c2c1  MIC (ATCC25922): 81.7 µg/mL
C[C@@H](O)[C@H]1C(=O)N2C(C(=O)O)=C(S[C@@H]3CN[C@H](C(=O)N(C)C)C3)[C@H](C)[C@H]12  MIC (broth dilution; ATCC25922): < 0.5 µg/mL
